Measurements as given in ChEMBL document CHEMBL3621084, “Discovery of 2-Pyridinone Aminals: A Prodrug Strategy to Advance a Second Generation of HIV-1 Integrase Strand Transfer Inhibitors” (J Med Chem, 2015).
≈ marks a conversion by molar mass, not a printed value.

Experiments:
[1] = test system: Human immunodeficiency virus 1; test: Antiviral activity against HIV1 infected in human MT4 cells expressing GFP incubated for 48 to 72 hrs in absence of 50% normal human serum by multiple round viral replication kinetics assay; format: functional
[2] = Solubility in FaSSiF at pH 6.5 at room temperature incubated for 4 hrs; format: physicochemical
Canis familiaris [3] = test: AUC (0 to infinity) in beagle dog assessed as (1R,2R,5S)-8'-(3-chloro-4-fluorobenzyl)-6'-hydroxy-2'-((S)-2-hydroxypropyl)-9',10'-dihydro-1'H-spiro[bicyclo[3.1.0]hexane-2,3'-imidazo[5,1-a][2,6]naphthyridine]-1',5',7'(2'H,8'H)-trione level at 100 mg/kg, po by LC-MS/MS method; format: ADME, organism-based, Canis lupus familiaris; parameters: dose 100 mg/kg, time infinity, route oral; details: in vivo
Method in brief: (§1)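 Oral rising-dose studies were run in beagle dogs with prodrugs, at doses normalized to account for the promoiety so that they give the actual parent dose administered. The read-out was plasma exposure (AUC) of the parent compound.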

[4] = Stability in SGF at pH 1.8 at 37 °C incubated for 4 hrs
[5] = Stability in FaSSiF at pH 6.5 at 37 °C incubated for 4 hrs
[6] = Permeability in LLC-PK1 cells at 1 uM incubated for 3 hrs by LC-MS/MS method; format: ADME, cell-based, Sus scrofa; details: pig, read-out: permeability
[7] = Permeability in MDCK2 cells at 1 uM incubated for 3 hrs by LC-MS/MS method; format: ADME, cell-based, Canis lupus familiaris, MDCK-II; details: dog, MDCK; read-out: permeability
Canis familiaris [8] = test: AUC (0 to infinity) in beagle dog assessed as c(1R,2S,5R)-8'-(3-chloro-4-fluorobenzyl)-6'-hydroxy-1-(hydroxymethyl)-2'-methyl-9',10'-dihydro-1'H-spiro[bicyclo[3.1.0]hexane-2,3'-imidazo[5,1-a][2,6]naphthyridine]-1',5',7'(2'H,8'H)-trione evel at 2 mg/kg, po by LC-MS/MS method; format: ADME, organism-based, Canis lupus familiaris; parameters: dose 2 mg/kg, route oral, time infinity; details: in vivo; method in brief: as §1
Canis familiaris [9] = test: AUC (0 to infinity) in beagle dog assessed as (1R,2S,5R)-8'-(3-chloro-4-fluorobenzyl)-6'-hydroxy-1-(hydroxymethyl)-2'-methyl-9',10'-dihydro-1'H-spiro[bicyclo[3.1.0]hexane-2,3'-imidazo[5,1-a][2,6]naphthyridine]-1',5',7'(2'H,8'H)-trione level at 30 mg/kg, po by LC-MS/MS method; format: ADME, organism-based, Canis lupus familiaris; parameters: dose 30 mg/kg, route oral, time infinity; details: in vivo; method in brief: as §1
[10] = AUC (0 to infinity) in portal vein of portal vein-cannulated beagle dog at 10 mg/kg, po by LC-MS/MS method; format: ADME, organism-based, Canis lupus familiaris; parameters: dose 10 mg/kg, time infinity, route oral
Method in brief: (§2)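 Portal vein-cannulated dogs received the prodrugs orally at doses normalized to 10 mg/kg of the parent molecule. Prodrug and parent concentrations were determined in plasma collected from the portal and jugular veins, and AUC was derived for each analyte at each site.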

[11] = AUC (0 to infinity) in jugular vein of portal vein-cannulated beagle dog at 10 mg/kg, po by LC-MS/MS method; format: ADME, organism-based, Canis lupus familiaris; parameters: dose 10 mg/kg, time infinity, route oral; method in brief: as §2
[12] = AUC (0 to infinity) in portal vein of portal vein-cannulated beagle dog assessed as (1R,2S,5R)-8'-(3-chloro-4-fluorobenzyl)-6'-hydroxy-1-(hydroxymethyl)-2'-methyl-9',10'-dihydro-1'H-spiro[bicyclo[3.1.0]hexane-2,3'-imidazo[5,1-a][2,6]naphthyridine]-1',5',7'(2'H,8'H)-trione level at 10 mg/kg, po by LC-MS/MS method; format: ADME, organism-based, Canis lupus familiaris; parameters: dose 10 mg/kg, route oral, time infinity; details: in vivo; method in brief: as §2
[13] = AUC (0 to infinity) in jugular vein of portal vein-cannulated beagle dog assessed as (1R,2S,5R)-8'-(3-chloro-4-fluorobenzyl)-6'-hydroxy-1-(hydroxymethyl)-2'-methyl-9',10'-dihydro-1'H-spiro[bicyclo[3.1.0]hexane-2,3'-imidazo[5,1-a][2,6]naphthyridine]-1',5',7'(2'H,8'H)-trione level at 10 mg/kg, po by LC-MS/MS method; format: ADME, organism-based, Canis lupus familiaris; parameters: dose 10 mg/kg, time infinity, route oral; details: in vivo; method in brief: as §2
[14] = test system: Human immunodeficiency virus 1; test: Antiviral activity against HIV1 infected in human MT4 cells expressing GFP incubated for 48 to 72 hrs in presence of 50% normal human serum by multiple round viral replication kinetics assay; format: functional
[15] = test system: Human immunodeficiency virus 1; test: Resistance index, ratio of IC50 for antiviral activity against HIV1 expressing integrase E92Q mutant to IC50 for antiviral activity against HIV1 expressing wild type integrase; format: functional
Method in brief: (§3)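 Fold shift computed as the inflection point (IP) against mutant HIV-1 divided by the IP against wild-type virus. Both IPs come from a kinetic HIV replication (viral kinetics) potency assay run in 50% normal human serum (NHS).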

[16] = test system: Human immunodeficiency virus 1; test: Resistance index, ratio of IC50 for antiviral activity against HIV1 expressing integrase Y143R mutant to IC50 for antiviral activity against HIV1 expressing wild type integrase; format: functional; method in brief: as §3
[17] = test system: Human immunodeficiency virus 1; test: Resistance index, ratio of IC50 for antiviral activity against HIV1 expressing integrase Q148R mutant to IC50 for antiviral activity against HIV1 expressing wild type integrase; format: functional; method in brief: as §3
[18] = Plasma clearance in beagle dog at 0.5 mg/kg, iv by LC-MS/MS method; format: ADME, organism-based, Canis lupus familiaris
[19] = Volume of distribution at steady state in beagle dog at 0.5 mg/kg, iv by LC-MS/MS method; format: ADME, organism-based, Canis lupus familiaris; details: in vivo, read-out: Vdss
[20] = AUC (0 to infinity) in beagle dog at 2 mg/kg, po by LC-MS/MS method; format: ADME, organism-based, Canis lupus familiaris; parameters: dose 2 mg/kg, route oral, time infinity; details: beagle, in vivo
[21] = Oral bioavailability in beagle dog at 2 mg/kg by LC-MS/MS method; format: ADME, organism-based, Canis lupus familiaris; details: beagle, in vivo
[22] = Protein binding in beagle dog plasma at 2.5 uM incubated for 4 hrs by LC-MS/MS detection based equilibrium dialysis method; format: ADME, cell-free, Canis lupus familiaris; details: read-out: PPB (converted)
[23] = Protein binding in human plasma at 2.5 uM incubated for 4 hrs by LC-MS/MS detection based equilibrium dialysis method; format: ADME, cell-free; details: read-out: PPB (converted)
Cytochrome P450 3A4 = Cytochrome P450 3A4 (Homo sapiens, UniProt P08684); test: Time dependent inhibition of CYP3A4 (unknown origin); format: ADME
[24] = Solubility in SGF at pH 1.8 at room temperature incubated for 4 hrs; format: physicochemical
Canis familiaris [25] = test: AUC (0 to infinity) in beagle dog assessed as (1R,2R,5S)-8'-(3-chloro-4-fluorobenzyl)-6'-hydroxy-2'-((S)-2-hydroxypropyl)-9',10'-dihydro-1'H-spiro[bicyclo[3.1.0]hexane-2,3'-imidazo[5,1-a][2,6]naphthyridine]-1',5',7'(2'H,8'H)-trione level at 2 mg/kg, po by LC-MS/MS method; format: ADME, organism-based, Canis lupus familiaris; parameters: dose 2 mg/kg, time infinity, route oral; details: in vivo; method in brief: as §1
[26] = Half life in beagle dog at 0.5 mg/kg, iv by LC-MS/MS method; details: in vivo
Canis familiaris [27] = test: AUC (0 to infinity) in beagle dog assessed as (1R,2R,5S)-8'-(3-chloro-4-fluorobenzyl)-6'-hydroxy-2'-((S)-2-hydroxypropyl)-9',10'-dihydro-1'H-spiro[bicyclo[3.1.0]hexane-2,3'-imidazo[5,1-a][2,6]naphthyridine]-1',5',7'(2'H,8'H)-trione level at 10 mg/kg, po by LC-MS/MS method; format: ADME, organism-based, Canis lupus familiaris; parameters: dose 10 mg/kg, time infinity, route oral; details: in vivo; method in brief: as §1
[28] = AUC (0 to infinity) in portal vein of portal vein-cannulated beagle dog assessed as (1R,2R,5S)-8'-(3-chloro-4-fluorobenzyl)-6'-hydroxy-2'-((S)-2-hydroxypropyl)-9',10'-dihydro-1'H-spiro[bicyclo[3.1.0]hexane-2,3'-imidazo[5,1-a][2,6]naphthyridine]-1',5',7'(2'H,8'H)-trione level at 10 mg/kg, po by LC-MS/MS method; format: ADME, organism-based, Canis lupus familiaris; parameters: dose 10 mg/kg, route oral, time infinity; details: in vivo; method in brief: as §2
[29] = AUC (0 to infinity) in jugular vein of portal vein-cannulated beagle dog assessed as (1R,2R,5S)-8'-(3-chloro-4-fluorobenzyl)-6'-hydroxy-2'-((S)-2-hydroxypropyl)-9',10'-dihydro-1'H-spiro[bicyclo[3.1.0]hexane-2,3'-imidazo[5,1-a][2,6]naphthyridine]-1',5',7'(2'H,8'H)-trione level at 10 mg/kg, po by LC-MS/MS method; format: ADME, organism-based, Canis lupus familiaris; parameters: dose 10 mg/kg, route oral, time infinity; details: in vivo; method in brief: as §2

Sequence of Cytochrome P450 3A4 (P08684 whole entry): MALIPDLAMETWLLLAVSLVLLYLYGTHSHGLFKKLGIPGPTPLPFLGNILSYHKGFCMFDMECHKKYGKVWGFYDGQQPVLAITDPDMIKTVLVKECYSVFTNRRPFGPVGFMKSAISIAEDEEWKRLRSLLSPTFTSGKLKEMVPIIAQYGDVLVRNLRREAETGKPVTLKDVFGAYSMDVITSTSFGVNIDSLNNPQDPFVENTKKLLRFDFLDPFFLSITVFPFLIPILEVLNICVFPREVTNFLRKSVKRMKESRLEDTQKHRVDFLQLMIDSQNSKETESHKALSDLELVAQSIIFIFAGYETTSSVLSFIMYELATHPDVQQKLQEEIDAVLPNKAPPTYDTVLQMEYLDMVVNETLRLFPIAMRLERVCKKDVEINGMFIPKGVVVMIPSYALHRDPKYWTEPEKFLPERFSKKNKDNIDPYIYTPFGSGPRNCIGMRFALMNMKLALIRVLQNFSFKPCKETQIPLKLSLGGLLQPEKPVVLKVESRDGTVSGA

SMILES	IP [1] [nM]	solubility at 4 h [2] [µg/mL]	remaining at 4 h [4] [%]	remaining at 4 h [5] [%]	Papp at 3 h, 1 µM [6] [×10⁻⁶ cm/s]	Papp at 3 h, 1 µM [7] [×10⁻⁶ cm/s]	AUC(0-inf) [10] [µM·h]	AUC(0-inf) [11] [µM·h]	AUC(0-inf) [20] [µM·h]	AUC (Canis familiaris [25]) [µM·h]	also measured
CC(C)OC(=O)OCOc1c2c(c3n(c1=O)[C@@]1(CC[C@H]4C[C@H]41)N(C[C@H](C)OP(=O)(O)O)C3=O)CCN(Cc1ccc(F)c(Cl)c1)C2=O	>4200	> 2000	> 98	> 98	–	–	–	–	–	–	AUC (Canis familiaris [3]): 570 µM·h
CC(C)OC(=O)OCOc1c2c(c3n(c1=O)[C@]1(CC[C@@H]4C[C@@]41CO)N(C)C3=O)CCN(Cc1ccc(F)c(Cl)c1)C2=O	16	500 (≈ 828 µM)	> 98	> 98	26.5	19.7	2.55	0.037	–	–	AUC (Canis familiaris [8]): 5 µM·h; AUC (Canis familiaris [9]): 284 µM·h; AUC [12]: 27.3 µM·h; AUC [13]: 30.4 µM·h
C[C@H](O)CN1C(=O)c2c3c(c(O)c(=O)n2[C@@]12CC[C@H]1C[C@H]12)C(=O)N(Cc1ccc(F)c(Cl)c1)CC3	2	58 (≈ 116 µM)	–	–	14.8	22.9	–	–	10.5	11	IP [14]: 67 nM; Ratio IC50 [15]: 1.5; Ratio IC50 [16]: 1; Ratio IC50 [17]: 1.5; clearance [18]: 3 mL/min/kg; Vd [19]: 0.6 L/kg; bioavailability [21]: 42%; fraction unbound at 4 h, 2.5 µM [22]: 0.012; fraction unbound at 4 h, 2.5 µM [23]: 0.025; TDI (Cytochrome P450 3A4): Not Active; solubility at 4 h [24]: 30 µg/mL (≈ 59.8 µM); half-life [26]: 5.9 h
CC(C)OC(=O)OCOc1c2c(c3n(c1=O)[C@@]1(CC[C@H]4C[C@H]41)N(C[C@H](C)O)C3=O)CCN(Cc1ccc(F)c(Cl)c1)C2=O	178	250 (≈ 404 µM)	> 98	> 98	26.7	23.5	1.12	0.034	–	23	AUC (Canis familiaris [27]): 128 µM·h; AUC [28]: 23.9 µM·h; AUC [29]: 33.9 µM·h
C[C@@H](CN1C(=O)c2c3c(c(O)c(=O)n2[C@@]12CC[C@H]1C[C@H]12)C(=O)N(Cc1ccc(F)c(Cl)c1)CC3)OP(=O)(O)O	1580	2300 (≈ 3950 µM)	> 98	> 98	–	–	–	–	6.8	–	–
